Consider one compound from ChEMBL document CHEMBL4043099, “Synthesis and biological activity of cyclolinopeptide A analogues modified with γ4-bis(homo-phenylalanine)” (Bioorg Med Chem, 2017).

The source made the active and inactive calls. The calls are words filed in the database; no cut-off is given here.

Data set [1] deals with PBMC. As to the kind of experiment: Cytotoxicity against human PBMC assessed as reduction in cell viability at 10 ug/ml after 24 hrs by MTT assay. Type of data set: cell-based. The gist of the method:
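Single-donor PBMC isolated on LSM, resuspended in RPMI-1640 with 10% FCS, L-glutamine, pyruvate, 2-mercaptoethanol and antibiotics. Cells plated at 3×10^5 per well and cultured 24 h with peptide at 1, 10 or 100 µg/mL. Survival read by MTT and expressed as % viable cells versus matched DMSO controls.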

Data set [2] deals with Jurkat. As to the kind of experiment: Inhibition of apoptosis in human Jurkat cells assessed as caspase-9 expression relative to beta actin at 10 ug/ml after 24 hrs by RT-PCR analysis. Type of data set: functional. The gist of the method: (§1)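 Jurkat cells (10^6/mL) exposed to 10 µg/mL peptide for 24 h (described as overnight in methods), with DMSO control. Total RNA extracted with TRIzol. Caspase-3, -8 and -9 transcripts measured by SYBR qPCR: 95 C for 5 min, then 35 cycles of 95 C for 30 s and 60 C for 45 s. Values given in arbitrary units relative to β-actin.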

The test system of data set [3] is Jurkat. Briefly: Induction of DNA fragmentation in human Jurkat cells at 10 ug/ml after 24 hrs by agarose gel electrophoresis. Type of data set: functional, cell-based. The gist of the method: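 Jurkat cells treated 24 h with 10 µg/mL peptide versus DMSO. About 2×10^6 cells lysed overnight at 37 C in Tris-HCl pH 8.5 with EDTA, 5% SDS and proteinase K. Lysates heat-inactivated, RNase-treated, DNA precipitated with isopropanol and ethanol-washed. Fragmentation assessed by gel electrophoresis.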

The test system of data set [4] is Jurkat. As to the kind of experiment: Inhibition of apoptosis in human Jurkat cells assessed as caspase-3 expression relative to beta-actin at 10 ug/ml after 24 hrs by RT-PCR analysis. Type of data set: functional. In short, it runs like this: as §1
In data set [5] the target is T1, Prostaglandin G/H synthase 2 (Homo sapiens) (UniProt P35354).
T1 sequence (whole entry): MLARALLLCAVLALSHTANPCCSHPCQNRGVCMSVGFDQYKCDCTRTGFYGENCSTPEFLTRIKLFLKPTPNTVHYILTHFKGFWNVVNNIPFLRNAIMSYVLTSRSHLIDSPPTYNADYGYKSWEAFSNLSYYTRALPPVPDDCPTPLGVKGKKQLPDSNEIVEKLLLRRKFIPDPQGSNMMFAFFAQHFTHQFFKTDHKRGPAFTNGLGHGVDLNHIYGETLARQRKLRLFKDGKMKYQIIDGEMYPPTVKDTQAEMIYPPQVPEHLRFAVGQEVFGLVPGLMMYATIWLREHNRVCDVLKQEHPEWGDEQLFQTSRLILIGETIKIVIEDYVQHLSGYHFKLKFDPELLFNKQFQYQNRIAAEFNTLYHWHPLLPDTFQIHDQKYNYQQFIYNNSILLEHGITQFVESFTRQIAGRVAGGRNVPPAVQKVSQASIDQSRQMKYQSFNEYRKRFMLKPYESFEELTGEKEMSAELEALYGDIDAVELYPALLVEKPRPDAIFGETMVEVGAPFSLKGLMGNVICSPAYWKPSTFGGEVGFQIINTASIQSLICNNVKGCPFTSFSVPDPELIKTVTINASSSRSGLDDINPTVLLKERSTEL
As to the kind of experiment: Inhibition of human recombinant COX-2 assessed as PGE2 formation at 100 pg/ml (reference value: 1072 ng/ml).

Data set [6] addresses T1, Prostaglandin G/H synthase 2 (Homo sapiens). As to the kind of experiment: Inhibition of human recombinant COX-2 assessed as PGE2 formation at 1000 pg/ml (reference value: 1072 ng/ml).
Data set [7] concerns PBMC. As to the kind of experiment: Immunosuppressive activity in human PBMC assessed as inhibition of PHA-induced proliferation after 4 days by MTT assay. The class given is functional, cell-based. In short, it runs like this:
(§2)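 PBMC (2×10^5 cells/well) in supplemented RPMI-1640, stimulated with 5 µg/mL PHA, with peptide at 1, 10 or 100 µg/mL. DMSO dilutions as control; no-PHA wells as baseline. Proliferation read by MTT after 4 days of incubation. Data given as mean OD of quadruplicate wells ± SE.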

Data set [8] deals with Jurkat. Briefly: Inhibition of apoptosis in human Jurkat cells assessed as caspase-8 expression relative to beta-actin at 10 ug/ml after 24 hrs by RT-PCR analysis. Type of data set: functional. The gist of the method:
as §1

Data set [9] deals with PBMC. Briefly: Immunosuppressive activity in human PBMC assessed as inhibition of PHA-induced cell proliferation at 10 ug/ml after 4 days by MTT assay. The class given is functional, cell-based. The gist of the method:
as §2

Data set [10] addresses T2, Prostaglandin G/H synthase 1 (Ovis aries) (UniProt P05979).
T2 sequence (whole entry): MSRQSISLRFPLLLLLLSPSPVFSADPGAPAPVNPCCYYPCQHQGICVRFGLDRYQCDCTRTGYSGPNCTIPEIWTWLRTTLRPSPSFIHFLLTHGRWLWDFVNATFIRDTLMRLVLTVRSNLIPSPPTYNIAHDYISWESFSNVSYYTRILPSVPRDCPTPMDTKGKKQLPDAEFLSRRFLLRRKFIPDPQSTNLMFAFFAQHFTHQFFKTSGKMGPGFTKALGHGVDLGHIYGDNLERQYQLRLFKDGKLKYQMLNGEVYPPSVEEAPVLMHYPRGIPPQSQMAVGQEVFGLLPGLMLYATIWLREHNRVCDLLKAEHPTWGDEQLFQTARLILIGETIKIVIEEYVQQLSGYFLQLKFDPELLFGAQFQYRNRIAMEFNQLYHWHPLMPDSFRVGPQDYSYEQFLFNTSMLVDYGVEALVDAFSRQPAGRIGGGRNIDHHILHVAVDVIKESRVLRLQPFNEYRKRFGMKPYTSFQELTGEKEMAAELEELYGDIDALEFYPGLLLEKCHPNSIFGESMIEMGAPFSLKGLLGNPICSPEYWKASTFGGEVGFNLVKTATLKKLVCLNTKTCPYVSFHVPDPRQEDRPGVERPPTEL
As to the kind of experiment: Inhibition of ovine COX-1 assessed as PGE2 formation at 100 pg/ml (reference value: 981 ng/ml).

The subject of data set [11] is PBMC. Briefly: Anti-inflammatory activity in human PBMC assessed as inhibition of LPS-induced TNFalpha production at 10 ug/ml after overnight incubation by immunoassay. Type of data set: functional. The gist of the method:
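Diluted venous blood from a single donor (10× in RPMI-1640), 1 mL cultures, stimulated with 1 µg/mL LPS from E. coli O:111:B4. Peptides added at 1 and 10 µg/mL from DMSO stock (5 mg/200 µL) diluted in RPMI-1640. DMSO dilutions served as 100% controls. Overnight incubation, then supernatants frozen at -20 C and TNF-α measured by ELISA.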

Data set [12] addresses T1, Prostaglandin G/H synthase 2 (Homo sapiens). As to the kind of experiment: Inhibition of human recombinant COX-2 assessed as PGE2 formation at 5000 pg/ml (reference value: 1072 ng/ml).
Data set [13] concerns HT-29. As to the kind of experiment: Cytotoxicity against human HT-29 cells at 25 ug/ml. Type of data set: functional, cell-based.
For data set [14], the system named is A-431. As to the kind of experiment: Cytotoxicity against human A431 cells at 25 ug/ml. Type of data set: functional, cell-based.
For data set [15], the target named is T2, Prostaglandin G/H synthase 1 (Ovis aries). Briefly: Inhibition of ovine COX-1 assessed as PGE2 formation at 1000 pg/ml (reference value: 981 ng/ml).

For `CC[C@H](C)[C@@H]1NC(=O)[C@H](CC(C)C)NC(=O)[C@H](Cc2ccccc2)NC(=O)CC[C@H](Cc2ccccc2)NC(=O)[C@@H]2CCCN2C(=O)[C@@H]2CCCN2C(=O)[C@H](C(C)C)NC(=O)[C@H](CC(C)C)NC(=O)[C@H]([C@@H](C)CC)NC1=O`, the Activity result is “Non-Toxic” in data set [1]; 1180 ng/mL in data set [5]; 1060 ng/mL in data set [6]; “Dose-dependent effect” in data set [7]; 1110 ng/mL in [10]; 1230 ng/mL in data set [12]. The Activity in data set [15] came out at 1030 ng/mL. Moreover, the entries for the “fold change (FC)” value in [2], in data set [4] and in data set [8] were 0.538, 0 and 0.591, respectively. Further, the result in data set [3] and in data set [9] was Active. Besides, in data set [11], the inhibition entry was “Active”. Also, the outcome in [13] and in data set [14] was inactive.
